# Test results published in BindingDB's records for doi:10.1016/j.ejmech.2016.08.061 (South China University of Technology, 2017).
# How the values were obtained:
# Cholinesterase [1] = molecular target: Cholinesterase (Homo sapiens, UniProt P06276); test: Irreversible inhibition of human plasma BuChE assessed as second order carbamylation rate constant using S-butyrylthiocholine iodide as substrate preincubated up to 45 mins followed by substrate addition measured after 5 mins; conditions: read-out: kon (M-1-s-1)
# Method in brief: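 Diluted human plasma BChE was preincubated for 1–45 min with inhibitor at 5×10^-9, 1×10^-8, 2.5×10^-8 and 5×10^-8 M. Residual Ellman activity with BTCh at pH 8 was normalised to a water control. kobs came from a one-phase exponential fit; k_I1 came from the slope of kobs versus concentration.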
# Cholinesterase [2] = molecular target: Cholinesterase (Equus caballus, UniProt P81908); test: Irreversible inhibition of equine serum BuChE assessed as second order carbamylation rate constant using S-butyrylthiocholine iodide as substrate preincubated up to 45 mins followed by substrate addition measured after 5 mins; conditions: read-out: kon (M-1-s-1)
# Method in brief: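 Equine BChE, pH 8, 37°C, was preincubated for 1, 2, 4, 8, 15, 30 and 45 min with inhibitor at 1×10^-7 to 5×10^-6 M (seven levels). Residual activity was read by Ellman with BTCh and normalised to a water control at each time. kobs came from a one-phase exponential decay fit; k_I1 came from the linear kobs versus concentration relation.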
# Chain of Cholinesterase (Homo sapiens, UniProt P06276) (P06276 whole entry): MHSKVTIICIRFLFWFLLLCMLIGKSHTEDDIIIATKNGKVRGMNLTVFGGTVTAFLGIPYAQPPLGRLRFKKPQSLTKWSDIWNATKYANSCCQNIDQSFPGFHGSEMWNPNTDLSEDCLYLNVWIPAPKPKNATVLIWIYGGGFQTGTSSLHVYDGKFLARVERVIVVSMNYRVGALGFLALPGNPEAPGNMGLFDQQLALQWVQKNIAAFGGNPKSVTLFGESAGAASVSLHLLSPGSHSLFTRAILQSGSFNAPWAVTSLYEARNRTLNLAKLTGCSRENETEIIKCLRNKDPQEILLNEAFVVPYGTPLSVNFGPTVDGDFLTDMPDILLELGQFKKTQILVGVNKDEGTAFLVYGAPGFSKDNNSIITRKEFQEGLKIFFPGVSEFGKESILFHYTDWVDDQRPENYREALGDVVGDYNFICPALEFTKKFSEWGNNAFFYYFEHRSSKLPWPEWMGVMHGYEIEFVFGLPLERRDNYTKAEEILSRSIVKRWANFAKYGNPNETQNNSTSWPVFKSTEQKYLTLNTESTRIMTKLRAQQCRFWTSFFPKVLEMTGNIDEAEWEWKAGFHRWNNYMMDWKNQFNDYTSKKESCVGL
# Chain of Cholinesterase (Equus caballus, UniProt P81908) (P81908 whole entry): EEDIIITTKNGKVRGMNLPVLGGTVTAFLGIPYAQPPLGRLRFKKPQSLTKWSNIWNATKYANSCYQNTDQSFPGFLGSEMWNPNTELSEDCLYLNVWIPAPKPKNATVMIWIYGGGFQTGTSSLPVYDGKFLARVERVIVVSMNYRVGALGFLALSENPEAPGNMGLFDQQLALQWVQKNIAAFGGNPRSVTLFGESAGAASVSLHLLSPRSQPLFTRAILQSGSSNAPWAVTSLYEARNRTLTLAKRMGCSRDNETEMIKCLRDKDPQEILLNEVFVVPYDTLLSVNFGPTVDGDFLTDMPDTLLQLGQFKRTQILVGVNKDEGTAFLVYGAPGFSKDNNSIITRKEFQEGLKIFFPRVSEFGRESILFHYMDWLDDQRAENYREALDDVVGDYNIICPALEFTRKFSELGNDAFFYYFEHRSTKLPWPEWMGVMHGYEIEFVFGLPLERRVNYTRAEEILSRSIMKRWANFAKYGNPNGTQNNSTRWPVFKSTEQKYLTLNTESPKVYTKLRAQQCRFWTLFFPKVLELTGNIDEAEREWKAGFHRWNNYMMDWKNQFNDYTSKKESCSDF
SMILES,kon (Cholinesterase [1]) [M⁻¹ s⁻¹],kon (Cholinesterase [2]) [M⁻¹ s⁻¹]
CCC(C)(C)NCC(O)c1cc(OC(=O)N(C)C)cc(OC(=O)N(C)C)c1 (centres undefined),100000,2370
CCN(C)C(=O)Oc1cc(OC(=O)N(C)CC)cc(C(O)CNC(C)(C)CC)c1 (centres undefined),122000,2480
